Measurements taken from ChEMBL document CHEMBL3243974, “Cyclic analogues of luteinizing hormone-releasing hormone with significant biological activities” (1978).

Legend:
Format in all cases: functional
Rattus norvegicus [1] = species: Rattus norvegicus; experiment: Stimulation of luteinizing hormone release in ovariectomized rat at 1000 ng pretreated with estrogen and progesterone by radioimmunoassay relative to LH-RH
Summary of the method: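 Ovariectomized rats primed with estrogen and progesterone received peptide at 250 and 1000 ng, with saline and synthetic LH-RH (2.5 and 10 ng) as references. Serum LH was measured by radioimmunoassay. Activity is expressed as % of synthetic LH-RH (taken as 100) with 95% confidence limits.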

Rattus norvegicus [2] = species: Rattus norvegicus; experiment: Stimulation of luteinizing hormone release in ovariectomized rat assessed as serum luteinizing hormone level at 250 ng pretreated with estrogen and progesterone by radioimmunoassay relative to control
Summary of the method: (§1)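 Ovariectomized rats pretreated with estrogen and progesterone, then given peptide at two doses (250 and 1000 ng). Saline alone and synthetic LH-RH at 2.5 and 10 ng served as comparators. Serum LH was measured by radioimmunoassay and reported in ng/mL ± SE.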

Rattus norvegicus [3] = species: Rattus norvegicus; experiment: Stimulation of luteinizing hormone release in ovariectomized rat assessed as serum luteinizing hormone level at 1000 ng pretreated with estrogen and progesterone by radioimmunoassay relative to control; summary of the method: as §1

Row | SMILES | Activity (Rattus norvegicus [1]) [%] | Activity (Rattus norvegicus [2]) [ng/mL] | Activity (Rattus norvegicus [3]) [ng/mL]
1 | CC(C)C[C@H](NC(=O)[C@@H](C)NC(=O)[C@H](Cc1ccc(O)cc1)NC(=O)[C@H](CO)NC(=O)[C@H](Cc1c[nH]c2ccccc12)NC(=O)[C@H](Cc1cnc[nH]1)NC(=O)CCN)C(=O)N[C@@H](CCCNC(=N)N)C(=O)N1CCC[C@H]1C(=O)NCC(=O)O | <0.01 | 80.74 | 65.69
2 | CC(C)C[C@@H]1NC(=O)[C@@H](C)NC(=O)[C@H](Cc2ccc(O)cc2)NC(=O)[C@H](CO)NC(=O)[C@H](Cc2c[nH]c3ccccc23)NC(=O)[C@H](Cc2cnc[nH]2)NC(=O)CCNC(=O)CNC(=O)[C@@H]2CCCN2C(=O)[C@H](CCCNC(=N)N)NC1=O | 1.2 | 206.67 | 364.59
3 | CC(C)C[C@@H]1NC(=O)[C@@H](C)NC(=O)[C@H](Cc2ccc(O)cc2)NC(=O)[C@H](CO)NC(=O)[C@H](Cc2c[nH]c3ccccc23)NC(=O)[C@H](Cc2cnc[nH]2)NC(=O)CCCCCNC(=O)CNC(=O)[C@@H]2CCCN2C(=O)[C@H](CCCNC(=N)N)NC1=O | 0.65 | 151.02 | 315.81
